Source: PubChem (Broad Institute)
DENV2 CPE = protects cells from dengue virus 2 cytopathic effect; DENV2-infected cells, cytopathic effect rescue, plate reader; CPE inhibition, % at 9.99 µM; 350,000 compounds, 1.7% hits; in the data active means CPE inhibition above about 20%, passing the limit was not always enough; inconclusive means no clear call, values can overlap the other calls; tested in BHK-21 cells;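 further: 0% = median of neutral control wells and 100% = median of positive control wells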
SIRT5 inh = inhibitors of human sirtuin-5 desuccinylase | 330,000 compounds, 1.1% hits | inhibition, % at 15 µM | Purified SirT5, succinyl-peptide AMC, trypsin-coupled fluorescence | Q9NXA8; in the data active means inhibition above about 15%; inconclusive means no clear call, values can overlap the other calls
E-sel inducer = induces E-selectin expression in human endothelial cells; P16581; HUVEC E-selectin immunofluorescence imaging; normalized: neutral wells 0, TNF-alpha wells 100; activation, % at 7.58 µM; 260,000 compounds, 0.37% hits; AID 686992;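 active means mean E-selectin-positive cell signal at least 10% of the positive control, reached in at least 60% of replicates, without over 20% cell loss; inconclusive means no rule given, readout overlaps actives, possibly toxicity-flagged; inactive means the rest, including those meeting only one limit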
Target sequence (P16581 whole entry, looked up): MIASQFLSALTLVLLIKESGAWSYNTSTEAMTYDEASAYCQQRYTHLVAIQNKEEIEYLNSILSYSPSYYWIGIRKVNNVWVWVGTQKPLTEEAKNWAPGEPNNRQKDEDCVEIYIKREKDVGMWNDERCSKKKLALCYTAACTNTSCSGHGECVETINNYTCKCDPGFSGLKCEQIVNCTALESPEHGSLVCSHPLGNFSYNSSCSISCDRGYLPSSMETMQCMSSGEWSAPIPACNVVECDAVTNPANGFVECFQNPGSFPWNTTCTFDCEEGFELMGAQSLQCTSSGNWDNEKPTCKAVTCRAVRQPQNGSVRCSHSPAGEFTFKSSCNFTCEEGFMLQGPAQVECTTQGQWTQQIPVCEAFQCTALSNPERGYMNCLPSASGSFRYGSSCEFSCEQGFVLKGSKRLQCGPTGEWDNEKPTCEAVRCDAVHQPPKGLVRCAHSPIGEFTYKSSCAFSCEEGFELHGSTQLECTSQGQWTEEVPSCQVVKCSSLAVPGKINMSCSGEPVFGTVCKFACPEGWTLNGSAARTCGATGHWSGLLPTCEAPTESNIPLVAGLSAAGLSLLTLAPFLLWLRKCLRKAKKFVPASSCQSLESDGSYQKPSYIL
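Test system: HUVEC; input: 3,000 HUVEC/well; measured by: immunofluorescence imaging; read-out: % PE-positive cells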
* marks the source's active call; other numbers are inactive results; ? = inconclusive; . = no result shown; ! = not active in a repeat. Only some compounds are listed: those with a hit (about 2.9% of all), similar ones and a draw of the others.

SMILES	DENV2 CPE	SIRT5 inh	E-sel inducer
C/C(=N\Nc1cccc([N+](=O)[O-])c1)c1cc2ccccc2o1	-4	-5	7
O=S(=O)(Nc1ccc(S(=O)(=O)N2CCOCC2)cc1)c1ccc(Br)cc1	5	1	3
O=C(NC[C@H]1N[C@H](CO)[C@H]1c1ccccc1)c1ccccc1F	23*	1	0
O=C(C[C@@H]1C[C@H]2c3cc(NS(=O)(=O)c4ccc(F)cc4)ccc3O[C@H]2[C@H](CO)O1)NCc1ccncc1	-7	1	0
Cc1ccc(S(=O)(=O)N[C@H]2CC[C@@H](CCNC(=O)C3CCOCC3)O[C@H]2CO)cc1	22*	-1	0
CCN(CC)S(=O)(=O)c1ccc(NC(=O)COc2cccc(-n3cnnn3)c2)cc1	2	-5	0
COc1ccc(-c2cc(N)n(S(=O)(=O)c3ccc(F)cc3)n2)cc1OC	-1	-1	-2
COc1ccc(S(=O)(=O)N(C)C[C@@H]2Oc3ccc(N(C)C)cc3CC(=O)N([C@H](C)CO)C[C@H]2C)cc1	30*	-2	0
C=CCNC(=O)[C@@H]1[C@H]2C(=O)O[C@H](c3ccccc3)[C@H](c3ccccc3)N2[C@H](c2ccccc2OCCO)[C@@]12C(=O)N(C(=O)OCCOC)c1ccc(C#CC3(O)CCCCCC3)cc12	6	-1	.
CCCc1cc(=O)[nH]c(SCC(=O)NC(=O)NC2CCCC2)n1	-6	1	.
O=C(O)C[C@@H]1C=C[C@H](NC(=O)CCN2CCCCC2)[C@H](CO)O1	0	1	0
COc1ccc(C#Cc2ccc([C@@H]3[C@H](CO)N4CCCCN(C(=O)Nc5ccccc5)C[C@@H]34)cc2)cc1	34*	-1	-1
C[C@H](CO)N1C[C@H](C)[C@@H](CN(C)S(=O)(=O)c2cn(C)cn2)OCCCC[C@H](C)Oc2ccc(N(C)C)cc2C1=O	4	5	0
Cn1cnnc1SCC(=O)Nc1ccc(Oc2ccccc2)cc1	?	0	-1
COC(=O)C1=C(C)N(Cc2ccccc2C(F)(F)F)C(=NCc2ccc3c(c2)OCO3)NC1c1ccccc1 (centres undefined)	-4	17*	0
CCOC(=O)N1CCN(C(=O)C2CCC(=O)N(CCc3ccccc3)C2)CC1 (centres undefined)	-10	1	-1
O=C(C[C@H]1C(=O)N(Cc2cccnc2)C[C@@H]1Cc1ccccc1)Nc1ccc(Br)cc1	-3	3	8
Cc1onc(-c2ccccc2)c1C(=O)NC(=S)NNC(=O)c1ccc(O)cc1O	.	.	0
Cc1ccc(CN2CCN(CCCc3ccccc3)CC2CCO)cc1 (centres undefined)	2	-1	5
C=CCn1c(SCC(=O)N(C)C2CCS(=O)(=O)C2)nc2ccccc2c1=O (centres undefined)	7	-1	0
O=C(CC1CC1)N1CC(=O)N2[C@@H](CO)[C@@H](c3ccc(-c4cccnc4)cc3)[C@@H]2C1	-7	-4	0
Cc1noc(C)c1S(=O)(=O)N(C)C[C@@H]1OCCCC[C@@H](C)Oc2ccc(NC(=O)CCCCCC(=O)Nc3ccccc3N)cc2C(=O)N([C@H](C)CO)C[C@@H]1C	-3	-2	1
CN(C)C(=O)c1cccc(-c2ccc(C3[C@@H]4CN(C(=O)c5ccccn5)C[C@H]3N4)cc2)c1 (some centres undefined)	-1	22*!	0
O=C(CCSCc1cccc(Cl)c1)NCCC1=CCCCC1	.	.	0
O=C1O[C@@H](Cc2ccccc2)[C@H]2[C@@H]3C=CCCC=C3CN2C12CCCC2	33*	2	.
SMILES	DENV2 CPE	SIRT5 inh	E-sel inducer
N#C/C(=C\c1ccc([N+](=O)[O-])cc1)c1ccccn1	0	-2	.
COc1cccc(-c2ccc3c(c2)[C@H]2[C@H](CCN2S(=O)(=O)c2cn(C)cn2)[C@@H](CO)N3)c1	98*	1	1
COc1ccc(NC(=O)Nc2ccc3c(c2)C(=O)N([C@H](C)CO)C[C@H](C)[C@@H](CN(C)S(=O)(=O)c2ccc(F)cc2)OCCCC[C@@H](C)O3)cc1	-4	2	.
C[C@H](CO)N1C[C@H](C)[C@H](CN(C)Cc2ccccc2F)Oc2cc(C#CC3CC3)ccc2S1(=O)=O	-1	43*	1
CN(c1ncc(C(F)(F)F)cc1Cl)N1C(=O)C2ONC3(C(=O)CC(C)(C)CC3=O)C2C1=O (centres undefined)	2	6	.
C[C@H](CO)N1C[C@H](C)[C@@H](CN(C)CC2CC2)Oc2c(NC(=O)Nc3cccc4ccccc34)cccc2C1=O	-6	-1	.
O=C(Nc1ccc(Cl)cc1Cl)c1cc2ccccc2o1	10	-1	.
CCCN1C[C@@H](C)[C@@H](OC)CN(C)C(=O)c2cc(NC(=O)CC(F)(F)F)ccc2OC[C@@H]1C	56*	.	0
